Measurements reported in ChEMBL document CHEMBL1811759, “Synthesis and topoisomerase I inhibitory activity of a novel diazaindeno[2,1-b]phenanthrene analogue of Lamellarin D” (Bioorg Med Chem, 2011).
Calls of active or inactive are those of the source. The rule behind the calls is not given here.

Columns and labels:
NCI-H460 [1] = test: Antiproliferative activity against human NCI-H460 cells after 1 hr by coulter counter analysis; format: functional, cell-based; conditions: NCI-H460, 1 h
In short: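 NCI-H460 NSCLC cells in RPMI-1640 + 10% foetal calf serum; log-phase cells seeded in duplicate, drug added 24 h after seeding for 1 h, then counted (Coulter counter) 72 h later. IC50 = concentration giving 50% decrease in cell growth vs untreated control.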

NCI-H460 [2] = test: Antiproliferative activity against human NCI-H460 cells after 72 hrs by coulter counter analysis; format: functional, cell-based; conditions: NCI-H460, 72 h
In short: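 NCI-H460 cells grown in RPMI-1640 with 10% foetal calf serum; log-phase cells seeded in duplicate, exposed 24 h post-seeding for 72 h continuously, counted by Coulter counter at end of exposure. IC50 taken as concentration halving cell growth relative to untreated control.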

[3] = biological target: T1, DNA topoisomerase 1 (Homo sapiens) (UniProt P11387); test: Stimulation of human recombinant DNA topoisomerase 1-mediated 751-bp BamHI-EcoRV fragment of SV40 DNA cleavage at 100 uM after 30 mins by polyacrylamide gel-electrophoresis
T1 sequence (whole entry): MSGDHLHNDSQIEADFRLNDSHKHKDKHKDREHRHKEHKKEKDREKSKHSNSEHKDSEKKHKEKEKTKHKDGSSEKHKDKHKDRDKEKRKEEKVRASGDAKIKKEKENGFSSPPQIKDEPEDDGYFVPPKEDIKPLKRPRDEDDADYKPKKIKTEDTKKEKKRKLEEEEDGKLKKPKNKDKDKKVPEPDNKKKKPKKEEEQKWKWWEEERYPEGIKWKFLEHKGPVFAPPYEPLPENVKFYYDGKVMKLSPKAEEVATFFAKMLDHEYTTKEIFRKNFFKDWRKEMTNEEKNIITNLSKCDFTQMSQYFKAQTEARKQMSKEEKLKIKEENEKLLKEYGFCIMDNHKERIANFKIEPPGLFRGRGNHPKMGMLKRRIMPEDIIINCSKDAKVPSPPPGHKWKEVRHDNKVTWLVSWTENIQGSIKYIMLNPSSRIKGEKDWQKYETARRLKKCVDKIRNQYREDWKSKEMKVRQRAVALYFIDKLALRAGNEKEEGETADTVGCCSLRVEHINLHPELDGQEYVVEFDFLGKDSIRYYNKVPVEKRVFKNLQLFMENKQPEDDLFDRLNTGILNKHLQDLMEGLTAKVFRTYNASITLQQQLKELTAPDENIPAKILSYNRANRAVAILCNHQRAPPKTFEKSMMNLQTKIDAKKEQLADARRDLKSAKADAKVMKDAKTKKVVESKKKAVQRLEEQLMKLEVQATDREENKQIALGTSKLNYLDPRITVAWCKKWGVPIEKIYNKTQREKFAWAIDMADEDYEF
In short: (§1)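 Gel-purified 751-bp BamHI–EcoRV SV40 DNA fragment, uniquely 3'-end labeled (10,000 cpm/sample), incubated with full-length human recombinant topoisomerase I in 10 mM Tris–HCl pH 7.6, 150 mM KCl, 5 mM MgCl2, 0.1 mM DTT, 30 min, 37 °C. Stopped with 0.5% SDS plus 0.3 mg/mL proteinase K (45 min, 42 °C); products resolved on denaturing 8% polyacrylamide/TBE gel.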

[4] = biological target: T1, DNA topoisomerase 1 (Homo sapiens); test: Stimulation of human recombinant DNA topoisomerase 1-mediated 751-bp BamHI-EcoRV fragment of SV40 DNA cleavage at 1 to 50 uM after 30 mins by polyacrylamide gel-electrophoresis; in short: as §1

COc1cc(-c2c3n(c(=O)c4c2c2cc(OC)c(O)cc2n4C)COc2cc(O)c(OC)cc2-3)ccc1O
IC50 (NCI-H460 [1]): 4.02 µM | IC50 (NCI-H460 [2]): 0.35 µM | Activity [3]: Active

CCc1c2c(nc3ccc(O)cc13)-c1cc3c(c(=O)n1C2)COC(=O)[C@]3(O)CC
Activity [4]: Active

COc1cc2c3c(-c4ccc(OC(C)C)c(OC)c4)c(-c4ccc(OC(C)C)c(OC)c4)[nH]c(=O)c3n(Cc3ccccc3)c2cc1OCc1ccccc1
IC50 (NCI-H460 [1]): > 150 µM | Activity [4]: inactive

COc1cc(-c2[nH]c(=O)c3c(c2-c2ccc(O)c(OC)c2)c2cc(OC)c(O)cc2n3Cc2ccccc2)ccc1O
IC50 (NCI-H460 [1]): 119 µM | Activity [4]: inactive

COc1cc(-c2[nH]c(=O)c3c(c2-c2ccc(OC(C)C)c(OC)c2)c2ccccc2n3C)ccc1OC(C)C
IC50 (NCI-H460 [1]): 60.8 µM

COc1cc(-c2[nH]c(=O)c3[nH]c4cc(O)c(OC)cc4c3c2-c2ccc(O)c(OC)c2)ccc1O
IC50 (NCI-H460 [1]): 60.8 µM | Activity [4]: inactive

Cn1c2ccccc2c2cc3n(c(=O)c21)COc1ccccc1-3
IC50 (NCI-H460 [1]): 118 µM

COc1cc(-c2[nH]c(=O)c3[nH]c4cc(OC)c(O)cc4c3c2-c2ccc(O)c(OC)c2)ccc1O
IC50 (NCI-H460 [1]): 60.8 µM

CC[C@@]1(O)C(=O)OCc2c1cc1n(c2=O)Cc2cc3c(CN(C)C)c(O)ccc3nc2-1 [TOPOTECAN]
IC50 (NCI-H460 [1]): 1.75 µM | IC50 (NCI-H460 [2]): 0.016 µM

COc1cc(-c2[nH]c(=O)c3c(c2-c2ccc(O)c(OC)c2)c2ccccc2n3C)ccc1O
IC50 (NCI-H460 [1]): 60.8 µM

COc1cc(-c2c3c4cc(OC)c(O)cc4oc(=O)c3n3ccc4cc(O)c(OC)cc4c23)ccc1O [LAMELLARIN D]
IC50 (NCI-H460 [1]): 0.066 µM | IC50 (NCI-H460 [2]): 0.003 µM | Activity [4]: Active
